Reference: ChEMBL document CHEMBL4376814, “Novel cyclin-dependent kinase 9 (CDK9) inhibitor with suppression of cancer stemness activity against non-small-cell lung cancer” (Eur J Med Chem, 2019)
Activity calls are given as the source filed them. No cut-off for these calls is given here.

What was measured:
[1] = molecular target: Death-associated protein kinase 2 (Homo sapiens) (UniProt Q9UIK4); test: Inhibition of recombinant full-length human DAPK2 at 1 uM using calmodulin as substrate measured after 40 mins in presence of [gamma33P]ATP by scintillation counting method relative to control
[2] = molecular target: Casein kinase 2 (Homo sapiens) (UniProt P67870+P68400+P19784+Q8NEV1); test: Inhibition of human CK2 at 1 uM relative to control; type: protein assay
Summary of the method: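 Percent inhibition of kinase activity at a single compound concentration, measured by the outsourced Eurofins KinaseProfiler panel. Values are the mean of two independent experiments.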

Homo sapiens [3] = species: Homo sapiens; test: Inhibition of recombinant human Mer H628Q/R794A mutant (557 to 882 residues) at 1 uM using GGMEDIYFEFMGGKKK as substrate measured after 40 mins in presence of [gamma33P]ATP by scintillation counting method relative to control
[4] = molecular target: Cyclin-dependent kinase 9 (Homo sapiens) (UniProt P50750); details: 0.25 to 1 uM
[5] = tested on: RAF proto-oncogene serine/threonine-protein kinase (Homo sapiens), P04049 [Y340D,Y341D]; test: Inhibition of recombinant human c-RAF Y340D/Y341D double mutant ([…]) at 1 uM using inactive MEK1 as substrate measured after 40 mins in presence of [gamma33P]ATP by scintillation counting method relative to control
Homo sapiens [6] = species: Homo sapiens; test: Inhibition of recombinant full-length human JNK2alpha2 S51N mutant at 1 uM using ATF2 as substrate measured after 40 mins in presence of [gamma33P]ATP by scintillation counting method relative to control
[7] = molecular target: MAP kinase-activated protein kinase 3 (Homo sapiens) (UniProt Q16644); test: Inhibition of recombinant human MAPKAPK3 (2 to end residues) at 1 uM using KKLNRTLSVA as substrate measured after 40 mins in presence of [gamma33P]ATP by scintillation counting method relative to control
[8] = molecular target: Serine/threonine-protein kinase WNK3 (Homo sapiens) (UniProt Q9BYP7); test: Inhibition of recombinant human WNK3 (1 to 434 residues) at 1 uM using MBP as substrate measured after 40 mins in presence of [gamma33P]ATP by scintillation counting method relative to control
Summary of the method: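 Single-point inhibition at 1 µM was measured in the Eurofins KinaseProfiler panel. Values are the mean of two independent experiments.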

[9] = Half life in Beagle dog liver microsomes at 2 uM in presence of NADPH measured up to 1 hr by HPLC analysis; type: ADME, Canis lupus familiaris, Microsome
Summary of the method: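 Drug at 2 µM incubated at 37 °C with male liver microsomes at 1 mg/mL, in 0.1 M phosphate buffer pH 7.4 with MgCl2. After 5 min preincubation, reaction started with NADPH. Samples (n=3) taken at 0, 10, 20, 30, 45 and 60 min, quenched with ice-cold acetonitrile, spun, and analysed by HPLC. t1/2 derived from the fitted rate constant k.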

A549 = test: Induction of apoptosis in human A549 cells assessed as necrotic cells at 1 uM after 48 hrs by AnnexinV-FITC/PI staining-based flow cytometric analysis (reference value: 0.664%); type: functional
[10] = molecular target: MAP/microtubule affinity-regulating kinase 3 (Homo sapiens) (UniProt P27448); test: Inhibition of recombinant full-length human MARK3 at 1 uM using KKKVSRSGLYRSPSMPENLNRPR as substrate measured after 40 mins in presence of [gamma33P]ATP by scintillation counting method relative to control
[11] = molecular target: Testis-specific serine/threonine-protein kinase 4 (Homo sapiens) (UniProt Q6SA08); test: Inhibition of recombinant full-length human TSSK4 at 1 uM using KKLNRTLSFAEPG as substrate measured after 40 mins in presence of [gamma33P]ATP by scintillation counting method relative to control
[12] = molecular target: Vascular endothelial growth factor receptor 2 (Homo sapiens) (UniProt P35968); test: Inhibition of recombinant human KDR (790 to end residues) at 1 uM using MBP as substrate measured after 40 mins in presence of [gamma33P]ATP by scintillation counting method relative to control
[13] = molecular target: Calcium/calmodulin-dependent protein kinase type 1 (Homo sapiens) (UniProt Q14012); test: Inhibition of recombinant human CaMK1 (2 to end residues) at 1 uM using calmodulin as substrate measured after 40 mins in presence of [gamma33P]ATP by scintillation counting method relative to control
[14] = molecular target: Calcium/calmodulin-dependent protein kinase type II subunit beta (Homo sapiens) (UniProt Q13554); test: Inhibition of recombinant human CaMK2 beta (1 to 315 resiudes) at 1 uM using calmodulin as substrate measured after 40 mins in presence of [gamma33P]ATP by scintillation counting method relative to control
[15] = tested on: Mitogen-activated protein kinase 14 (Homo sapiens), Q16539 [T106M]; test: Inhibition of recombinant full-length human SAPK2a T106M mutant at 1 uM using myelin basic protein as substrate measured after 40 mins in presence of [gamma33P]ATP by scintillation counting method relative to control
[16] = molecular target: Platelet-derived growth factor receptor alpha (Homo sapiens) (UniProt P16234); test: Inhibition of recombinant human PDGFRalpha (550 to end residues) at 1 uM using poly[Glu:Tyr] (4:1) as substrate measured after 40 mins in presence of [gamma33P]ATP by scintillation counting method relative to control
NCI-H1299 = test: Downregulation of cyclin T1 expression in human H1299 cells at 0.25 to 1 uM after 24 hrs by Western blot analysis; type: functional, cell-based
Summary of the method: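 A549 and H1299 cells treated for 24 h with serial dilutions alongside a DMSO control. Protein extracts resolved and immunoblotted.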

[17] = molecular target: Muscle, skeletal receptor tyrosine-protein kinase (Homo sapiens) (UniProt O15146); test: Inhibition of recombinant human MUSK (530 to end residues) at 1 uM using myelin basic protein as substrate measured after 40 mins in presence of [gamma33P]ATP by scintillation counting method relative to control
[18] = Half life in Sprague-Dawley rat liver microsomes at 2 uM in presence of NADPH measured up to 1 hr by HPLC analysis; type: ADME, Microsome
Summary of the method: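 Compound at 2 μM incubated at 37 °C with liver microsomes (1 mg/mL), 3 mM MgCl2 and 0.1 M phosphate buffer pH 7.4; 5 min preincubation, then started with 3 mM NADPH. Aliquots (n = 3) at 0, 10, 20, 30, 45, 60 min quenched with ice-cold acetonitrile, centrifuged, supernatant by HPLC. t1/2 from linear-regression kinetic constant k.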

[19] = tested on: RAC-gamma serine/threonine-protein kinase (Homo sapiens), Q9Y243 [S472D]; test: Inhibition of recombinant human pkb-gamma S472D mutant (117 to end residues) S472D mutant at 1 uM using GRPRTSSFAEGKK as substrate measured after 40 mins in presence of [gamma33P]ATP by scintillation counting method relative to control

Serine/threonine-protein kinase WNK3 (Homo sapiens), sequence (Q9BYP7 whole entry, the tested form may be a part): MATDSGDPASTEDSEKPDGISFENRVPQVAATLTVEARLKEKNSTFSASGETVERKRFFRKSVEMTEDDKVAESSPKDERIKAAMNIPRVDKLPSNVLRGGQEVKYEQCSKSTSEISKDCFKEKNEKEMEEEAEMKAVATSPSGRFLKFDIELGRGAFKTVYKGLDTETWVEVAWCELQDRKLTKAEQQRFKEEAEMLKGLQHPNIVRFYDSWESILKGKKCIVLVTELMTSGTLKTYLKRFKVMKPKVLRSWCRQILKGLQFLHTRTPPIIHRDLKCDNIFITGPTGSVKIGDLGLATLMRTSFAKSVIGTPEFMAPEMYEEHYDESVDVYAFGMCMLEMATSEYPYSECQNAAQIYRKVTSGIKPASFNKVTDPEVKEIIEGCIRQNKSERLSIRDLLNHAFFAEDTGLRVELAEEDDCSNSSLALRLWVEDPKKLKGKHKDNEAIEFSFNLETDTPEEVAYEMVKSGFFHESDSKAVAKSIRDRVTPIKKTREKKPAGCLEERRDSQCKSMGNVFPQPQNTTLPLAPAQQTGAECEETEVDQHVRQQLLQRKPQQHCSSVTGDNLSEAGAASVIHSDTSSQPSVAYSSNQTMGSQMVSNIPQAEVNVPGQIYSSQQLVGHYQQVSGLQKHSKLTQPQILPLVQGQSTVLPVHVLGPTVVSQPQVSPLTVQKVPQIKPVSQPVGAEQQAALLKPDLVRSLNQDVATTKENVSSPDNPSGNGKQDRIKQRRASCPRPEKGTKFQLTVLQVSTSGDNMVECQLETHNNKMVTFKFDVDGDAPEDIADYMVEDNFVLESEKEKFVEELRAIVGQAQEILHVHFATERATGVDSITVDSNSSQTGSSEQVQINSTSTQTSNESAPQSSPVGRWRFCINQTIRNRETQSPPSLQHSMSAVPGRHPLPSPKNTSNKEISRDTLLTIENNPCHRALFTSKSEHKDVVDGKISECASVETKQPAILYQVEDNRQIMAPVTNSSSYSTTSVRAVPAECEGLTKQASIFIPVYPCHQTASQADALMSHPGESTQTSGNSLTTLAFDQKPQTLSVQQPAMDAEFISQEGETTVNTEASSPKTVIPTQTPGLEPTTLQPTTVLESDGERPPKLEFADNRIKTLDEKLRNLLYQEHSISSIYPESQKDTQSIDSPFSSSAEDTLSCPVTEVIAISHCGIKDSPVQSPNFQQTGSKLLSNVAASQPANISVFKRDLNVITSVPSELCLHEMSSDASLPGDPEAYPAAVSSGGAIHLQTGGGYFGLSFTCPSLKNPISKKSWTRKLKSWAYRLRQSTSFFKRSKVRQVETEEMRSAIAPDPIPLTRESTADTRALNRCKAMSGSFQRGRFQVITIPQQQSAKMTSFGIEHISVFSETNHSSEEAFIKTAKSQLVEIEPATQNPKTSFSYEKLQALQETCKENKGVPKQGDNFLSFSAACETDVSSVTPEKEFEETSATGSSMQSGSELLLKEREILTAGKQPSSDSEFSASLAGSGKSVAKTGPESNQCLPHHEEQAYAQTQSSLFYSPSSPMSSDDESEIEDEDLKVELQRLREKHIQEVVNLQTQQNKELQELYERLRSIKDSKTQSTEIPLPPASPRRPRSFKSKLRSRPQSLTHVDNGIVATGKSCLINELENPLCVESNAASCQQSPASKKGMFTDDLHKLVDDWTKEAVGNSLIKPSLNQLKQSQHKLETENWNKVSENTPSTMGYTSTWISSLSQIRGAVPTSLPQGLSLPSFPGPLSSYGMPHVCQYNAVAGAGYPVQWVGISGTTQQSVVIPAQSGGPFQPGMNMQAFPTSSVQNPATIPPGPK
Mitogen-activated protein kinase 14 (Homo sapiens), Q16539 [T106M], sequence (Q16539 whole entry T106M): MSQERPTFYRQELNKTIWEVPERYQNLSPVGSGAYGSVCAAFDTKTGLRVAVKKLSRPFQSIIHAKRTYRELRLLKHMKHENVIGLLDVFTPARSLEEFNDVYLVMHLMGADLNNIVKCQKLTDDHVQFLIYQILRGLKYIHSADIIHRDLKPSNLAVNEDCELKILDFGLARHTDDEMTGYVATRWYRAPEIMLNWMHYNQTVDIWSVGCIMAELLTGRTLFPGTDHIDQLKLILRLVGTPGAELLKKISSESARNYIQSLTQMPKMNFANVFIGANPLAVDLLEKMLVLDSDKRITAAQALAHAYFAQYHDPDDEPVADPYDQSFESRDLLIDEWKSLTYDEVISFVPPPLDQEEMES
Muscle, skeletal receptor tyrosine-protein kinase (Homo sapiens), sequence (O15146 whole entry): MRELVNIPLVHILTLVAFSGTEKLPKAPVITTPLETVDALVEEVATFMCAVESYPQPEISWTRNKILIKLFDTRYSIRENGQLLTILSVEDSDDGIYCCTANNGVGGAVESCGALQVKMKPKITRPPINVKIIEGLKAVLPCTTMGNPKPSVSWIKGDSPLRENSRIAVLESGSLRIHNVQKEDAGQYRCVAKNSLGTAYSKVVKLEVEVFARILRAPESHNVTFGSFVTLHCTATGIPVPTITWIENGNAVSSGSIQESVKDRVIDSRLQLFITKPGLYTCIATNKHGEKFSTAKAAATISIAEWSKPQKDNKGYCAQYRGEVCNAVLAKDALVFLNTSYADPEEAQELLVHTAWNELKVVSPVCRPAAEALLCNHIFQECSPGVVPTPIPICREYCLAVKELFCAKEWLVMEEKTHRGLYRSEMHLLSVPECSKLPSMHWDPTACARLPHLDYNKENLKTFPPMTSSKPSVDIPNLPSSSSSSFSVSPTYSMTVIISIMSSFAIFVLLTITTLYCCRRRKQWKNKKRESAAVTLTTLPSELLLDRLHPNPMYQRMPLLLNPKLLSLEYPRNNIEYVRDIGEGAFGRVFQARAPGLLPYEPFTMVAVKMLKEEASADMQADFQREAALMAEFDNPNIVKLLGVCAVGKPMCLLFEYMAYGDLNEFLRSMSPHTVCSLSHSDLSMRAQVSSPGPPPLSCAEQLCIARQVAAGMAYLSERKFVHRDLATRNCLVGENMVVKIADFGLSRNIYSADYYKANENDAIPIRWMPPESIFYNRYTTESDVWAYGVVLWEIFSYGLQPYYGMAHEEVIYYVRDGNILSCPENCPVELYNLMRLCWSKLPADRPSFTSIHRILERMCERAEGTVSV
Testis-specific serine/threonine-protein kinase 4 (Homo sapiens), sequence (Q6SA08 whole entry): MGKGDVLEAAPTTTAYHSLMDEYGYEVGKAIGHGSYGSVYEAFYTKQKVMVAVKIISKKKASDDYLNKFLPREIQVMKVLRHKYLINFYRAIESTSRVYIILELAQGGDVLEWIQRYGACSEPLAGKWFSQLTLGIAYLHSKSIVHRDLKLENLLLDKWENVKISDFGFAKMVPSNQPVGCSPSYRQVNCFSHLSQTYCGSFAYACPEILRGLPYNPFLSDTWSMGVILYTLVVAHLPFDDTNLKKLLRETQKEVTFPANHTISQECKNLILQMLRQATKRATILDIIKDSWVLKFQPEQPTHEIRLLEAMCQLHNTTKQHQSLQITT
Vascular endothelial growth factor receptor 2 (Homo sapiens), sequence (P35968 whole entry): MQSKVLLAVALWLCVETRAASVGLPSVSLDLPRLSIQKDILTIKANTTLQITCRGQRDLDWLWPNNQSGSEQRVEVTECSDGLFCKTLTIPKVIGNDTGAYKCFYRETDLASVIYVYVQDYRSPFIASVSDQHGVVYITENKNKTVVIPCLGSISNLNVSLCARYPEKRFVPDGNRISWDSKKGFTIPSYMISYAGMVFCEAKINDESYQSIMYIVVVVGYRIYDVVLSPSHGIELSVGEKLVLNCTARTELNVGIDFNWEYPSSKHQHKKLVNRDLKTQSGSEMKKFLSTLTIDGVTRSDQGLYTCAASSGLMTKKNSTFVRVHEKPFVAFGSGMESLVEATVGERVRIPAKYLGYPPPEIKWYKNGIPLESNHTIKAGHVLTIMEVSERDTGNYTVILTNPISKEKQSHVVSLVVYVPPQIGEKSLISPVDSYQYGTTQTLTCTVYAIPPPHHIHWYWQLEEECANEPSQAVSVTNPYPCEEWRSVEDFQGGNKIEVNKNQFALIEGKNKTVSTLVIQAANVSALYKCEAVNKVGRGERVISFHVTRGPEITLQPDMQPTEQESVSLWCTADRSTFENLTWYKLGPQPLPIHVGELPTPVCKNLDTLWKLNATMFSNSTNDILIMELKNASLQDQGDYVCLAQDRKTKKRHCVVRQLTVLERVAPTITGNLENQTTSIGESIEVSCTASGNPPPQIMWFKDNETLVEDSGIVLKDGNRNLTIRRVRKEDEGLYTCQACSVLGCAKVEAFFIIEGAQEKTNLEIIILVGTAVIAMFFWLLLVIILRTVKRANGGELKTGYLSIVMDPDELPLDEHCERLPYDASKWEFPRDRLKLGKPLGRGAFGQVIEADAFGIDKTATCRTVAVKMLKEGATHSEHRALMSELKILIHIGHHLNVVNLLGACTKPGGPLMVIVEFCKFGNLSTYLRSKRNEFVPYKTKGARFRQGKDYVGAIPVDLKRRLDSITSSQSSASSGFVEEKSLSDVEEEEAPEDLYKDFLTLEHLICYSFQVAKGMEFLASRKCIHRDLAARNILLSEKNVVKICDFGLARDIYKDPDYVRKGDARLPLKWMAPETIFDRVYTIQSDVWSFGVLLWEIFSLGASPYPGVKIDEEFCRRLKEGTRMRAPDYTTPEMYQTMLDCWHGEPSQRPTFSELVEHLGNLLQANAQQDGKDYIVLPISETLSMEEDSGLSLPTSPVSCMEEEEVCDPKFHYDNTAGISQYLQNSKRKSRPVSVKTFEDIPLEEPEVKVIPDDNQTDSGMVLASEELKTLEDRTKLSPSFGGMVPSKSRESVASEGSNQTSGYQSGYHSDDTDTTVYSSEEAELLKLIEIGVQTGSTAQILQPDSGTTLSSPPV
MAP kinase-activated protein kinase 3 (Homo sapiens), sequence (Q16644 whole entry, looked up, the tested form may be a part): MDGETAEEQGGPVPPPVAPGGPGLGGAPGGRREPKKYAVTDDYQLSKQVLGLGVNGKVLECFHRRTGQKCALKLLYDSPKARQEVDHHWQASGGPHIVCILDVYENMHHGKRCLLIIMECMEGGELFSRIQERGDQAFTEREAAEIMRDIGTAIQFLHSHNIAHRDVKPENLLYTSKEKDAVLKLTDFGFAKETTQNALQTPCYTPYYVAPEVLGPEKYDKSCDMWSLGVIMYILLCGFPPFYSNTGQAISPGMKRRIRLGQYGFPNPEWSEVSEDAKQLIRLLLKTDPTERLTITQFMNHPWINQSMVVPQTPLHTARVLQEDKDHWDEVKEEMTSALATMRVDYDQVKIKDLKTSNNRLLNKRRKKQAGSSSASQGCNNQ

Structure (SMILES): CN(C)C(=O)c1cc2cnc(Nc3ccc(NC(=O)CCCCCCCN=C=S)cc3)nc2n1C1CCCC1
- inhibition [1]: -8%
- inhibition [2]: 4%
- inhibition (Homo sapiens [3]): 77%
- inhibition [4]: Active
- inhibition [5]: 33%
- inhibition (Homo sapiens [6]): 40%
- inhibition [7]: 0%
- inhibition [8]: 12%
- half-life at 2 µM [9]: 26.7 min
- Activity (A549): 7.76%
- inhibition [10]: 43%
- inhibition [11]: -7%
- inhibition [12]: 56%
- inhibition [13]: 6%
- inhibition [14]: 29%
- inhibition [15]: 0%
- inhibition [16]: 7%
- Activity (NCI-H1299): Active
- inhibition [17]: 66%
- half-life at 2 µM [18]: 40.8 min
- inhibition [19]: 10%
